Assay results: ChEMBL document CHEMBL2346557 (Bioorg Med Chem, 2013)

What was measured:
[1] = tested on: Mus musculus; experiment: Total unbound Cmax in CD1 mouse at 50 mg/kg, po; assay type: ADME, organism-based; design: dose 50 mg/kg, route oral; details: in vivo
[2] = tested on: Salmonella typhimurium; experiment: Genotoxicity in Salmonella typhimurium by Ames test; assay type: toxicity, organism-based; details: salmonella enterica subsp. enterica serovar typhimurium
[3] = Mean residence time in CD1 mouse at 10 mg/kg, iv; assay type: ADME, organism-based; design: dose 10 mg/kg, route intravenous; details: in vivo
In short: (§1)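 CD1 mice (n = 3 per compound) given 10 mg/kg as a single tail-vein injection in a pH 7.0 solution of 10% ethanol plus PEG400 (some compounds also with 10% DMSO). Blood was sampled at 0, 5, 15 and 30 min and 1, 2, 4, 8 and 24 h. Parameters were derived from the plasma concentration–time profiles.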

[4] = tested on: Canis familiaris; experiment: Total unbound AUC (0 to infinity) in beagle dog at 10 mg/kg, iv; assay type: ADME, organism-based, Canis lupus familiaris; design: dose 10 mg/kg, route intravenous; details: in vivo
[5] = tested on: Mus musculus; experiment: Total unbound AUC (0 to infinity) in CD1 mouse at 10 mg/kg, iv; assay type: ADME, organism-based; design: dose 10 mg/kg, route intravenous; details: in vivo
[6] = Clearance in Sprague-Dawley rat at 10 mg/kg, iv; assay type: ADME, organism-based; design: dose 10 mg/kg, route intravenous; details: in vivo
[7] = molecular target: Cytochrome P450 2D6 (Homo sapiens, UniProt P10635); experiment: Inhibition of CYP2D6 (unknown origin); assay type: ADME
[8] = Metabolic stability in dog liver microsomes assessed as compound remaining at 2 uM measured at 1 hr; assay type: ADME, Canis lupus familiaris, Microsome; details: read-out: Stability
In short: (§2)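 Liver microsomes (human, or male monkey, dog, rat or mouse) at 0.5 mg/mL final with 2 µM compound, 5 mM MgCl2 and 5 mM PBS. The reaction was started with 1 mM NADPH and run at 37 °C. Verapamil was the positive control; water replaced NADPH in the negative control. Read-out was percent parent remaining at 1 h.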

[9] = Tmax in beagle dog at 30 mg/kg, po; assay type: ADME, organism-based, Canis lupus familiaris; design: dose 30 mg/kg, route oral; details: in vivo
In short: (§3)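 Beagles (n = 3) were given an oral emulsion in 30% Labrafil. Blood was collected at 0, 5, 15 and 30 min and at 1, 2, 4, 8 and 24 h. Bioavailability was derived relative to IV dosing.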

[10] = Metabolic stability in monkey liver microsomes assessed as compound remaining at 2 uM measured at 1 hr; assay type: ADME, Macaca mulatta, Microsome; details: rhesus monkey, read-out: Stability; in short: as §2
[11] = Terminal half life in beagle dog at 10 mg/kg, iv; assay type: ADME, organism-based, Canis lupus familiaris; design: dose 10 mg/kg, route intravenous; details: in vivo, read-out: beta t1/2 (converted)
[12] = Terminal half life in CD1 mouse at 10 mg/kg, iv; assay type: ADME, organism-based; design: dose 10 mg/kg, route intravenous; details: in vivo, read-out: beta t1/2 (converted); in short: as §1
[13] = tested on: Canis familiaris; experiment: Total unbound AUC (0 to infinity) in beagle dog at 30 mg/kg, po; assay type: ADME, organism-based, Canis lupus familiaris; design: dose 30 mg/kg, route oral; details: in vivo; in short: as §3
[14] = molecular target: T1, Glucocorticoid receptor (Mus musculus) (UniProt P06537); experiment: Induction of glucocorticoid receptor nuclear translocation in mouse C2C12 cells at 1 x 10^-5 to 1.69 x 10^-10 M by chemiluminescence assay relative to control; assay type: cell-based
T1 sequence (whole entry): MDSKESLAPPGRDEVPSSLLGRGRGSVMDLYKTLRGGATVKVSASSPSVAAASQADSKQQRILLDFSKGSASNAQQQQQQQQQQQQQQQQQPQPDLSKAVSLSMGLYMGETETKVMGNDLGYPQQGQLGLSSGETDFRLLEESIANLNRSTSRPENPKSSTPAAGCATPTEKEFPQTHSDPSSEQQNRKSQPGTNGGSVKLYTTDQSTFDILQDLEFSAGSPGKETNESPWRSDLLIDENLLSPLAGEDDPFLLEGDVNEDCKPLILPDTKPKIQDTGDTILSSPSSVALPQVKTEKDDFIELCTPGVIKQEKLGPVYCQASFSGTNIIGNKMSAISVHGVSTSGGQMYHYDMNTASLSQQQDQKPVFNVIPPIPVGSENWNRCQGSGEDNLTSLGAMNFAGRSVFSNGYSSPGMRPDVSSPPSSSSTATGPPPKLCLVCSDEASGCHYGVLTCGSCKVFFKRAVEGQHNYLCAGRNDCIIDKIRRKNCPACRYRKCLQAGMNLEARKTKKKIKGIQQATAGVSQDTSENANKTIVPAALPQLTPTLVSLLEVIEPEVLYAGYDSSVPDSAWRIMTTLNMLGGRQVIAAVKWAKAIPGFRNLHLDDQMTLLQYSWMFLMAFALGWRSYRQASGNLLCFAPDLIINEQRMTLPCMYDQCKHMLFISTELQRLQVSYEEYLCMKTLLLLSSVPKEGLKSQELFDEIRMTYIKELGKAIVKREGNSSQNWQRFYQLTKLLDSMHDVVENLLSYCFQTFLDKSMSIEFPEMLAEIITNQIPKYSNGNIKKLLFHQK
In short: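 GR nuclear translocation measured by DiscoveRx in PathHunter cells using enzyme-fragment complementation. ProLink-tagged GR recruits a nuclear steroid receptor co-activator peptide fused to the enzyme acceptor, giving a chemiluminescent signal.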

[15] = tested on: Mus musculus; experiment: Oral bioavailability in CD1 mouse at 50 mg/kg; assay type: ADME, organism-based; details: in vivo
In short: (§4)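 CD1 mice (n = 3 per compound) were dosed orally at 50 mg/kg as an aqueous emulsion in 30% Labrafil. Blood was drawn at 0, 5, 15 and 30 min and 1, 2, 4, 8 and 24 h. Bioavailability and other parameters were calculated from the plasma profiles and compared against the intravenous arm.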

[16] = Terminal half life in Sprague-Dawley rat at 50 mg/kg, po; assay type: ADME, organism-based; design: dose 50 mg/kg, route oral; details: in vivo, read-out: beta t1/2 (converted)
In short: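 Sprague–Dawley rats (n = 3) were dosed orally with an emulsion in 30% Labrafil. Blood was sampled from 0 to 24 h (0, 5, 15, 30 min; 1, 2, 4, 8, 24 h). Bioavailability was derived against the IV arm.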

[17] = Volume of distribution at steady state in beagle dog at 10 mg/kg, iv; assay type: ADME, organism-based, Canis lupus familiaris; design: dose 10 mg/kg, route intravenous; details: in vivo, read-out: Vdss
[18] = Terminal half life in Sprague-Dawley rat at 10 mg/kg, iv; assay type: ADME, organism-based; design: dose 10 mg/kg, route intravenous; details: in vivo, read-out: beta t1/2 (converted)
[19] = Metabolic stability in rat liver microsomes assessed as compound ramaining at 2 uM measured at 1 hr; assay type: ADME, Microsome; details: read-out: Stability
In short: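 Rat liver microsomes at 0.5 mg/mL final, with 5 mM MgCl2 and 5 mM PBS. The reaction was started with 1 mM NADPH final and run at 37 °C. The negative control used water in place of NADPH; verapamil was the positive control. Read-out was % parent remaining at 1 h.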

[20] = tested on: Mus musculus; experiment: Total unbound Cmax in CD1 mouse at 10 mg/kg, iv; assay type: ADME, organism-based; design: dose 10 mg/kg, route intravenous; details: in vivo
[21] = tested on: Mus musculus; experiment: Total unbound AUC (0 to infinity) in CD1 mouse at 50 mg/kg, po; assay type: ADME, organism-based; design: dose 50 mg/kg, route oral; details: in vivo
[22] = Clearance in CD1 mouse at 10 mg/kg, iv; assay type: ADME, organism-based; design: dose 10 mg/kg, route intravenous; details: in vivo; in short: as §1
[23] = tested on: Canis familiaris; experiment: Oral bioavailability in beagle dog at 30 mg/kg; assay type: ADME, organism-based, Canis lupus familiaris; details: in vivo; in short: as §3
[24] = tested on: Canis familiaris; experiment: Total unbound Cmax in beagle dog at 30 mg/kg, po; assay type: ADME, organism-based, Canis lupus familiaris; design: dose 30 mg/kg, route oral; details: in vivo; in short: as §3
[25] = Terminal half life in CD1 mouse at 50 mg/kg, po; assay type: ADME, organism-based; design: dose 50 mg/kg, route oral; details: in vivo, read-out: beta t1/2 (converted); in short: as §4

Sequence of Cytochrome P450 2D6 (P10635 whole entry): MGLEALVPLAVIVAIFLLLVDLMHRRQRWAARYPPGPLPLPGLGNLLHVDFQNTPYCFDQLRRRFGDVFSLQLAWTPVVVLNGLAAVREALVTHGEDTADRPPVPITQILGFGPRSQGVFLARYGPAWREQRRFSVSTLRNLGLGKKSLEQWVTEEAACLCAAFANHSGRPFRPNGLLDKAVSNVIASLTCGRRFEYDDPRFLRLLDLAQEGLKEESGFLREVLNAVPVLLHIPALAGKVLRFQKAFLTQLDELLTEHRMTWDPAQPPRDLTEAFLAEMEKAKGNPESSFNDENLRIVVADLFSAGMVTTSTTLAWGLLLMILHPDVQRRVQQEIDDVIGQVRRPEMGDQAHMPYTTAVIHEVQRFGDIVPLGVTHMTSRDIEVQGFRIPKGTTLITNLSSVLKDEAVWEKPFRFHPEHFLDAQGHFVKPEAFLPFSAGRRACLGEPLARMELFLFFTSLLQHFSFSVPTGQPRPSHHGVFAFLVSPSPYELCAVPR

C[C@@H]1C[C@H]2[C@@H]3CCC4=CC(=O)C=C[C@]4(C)C3=CC[C@]2(C)[C@@]1(O)C(=O)CO [VAMOROLONE]
fCmax [1]: 6787 ng/mL | Activity [2]: Non-toxic | MRT [3]: 40 min | fAUC [4]: 6791 ng·h/mL | fAUC [5]: 8842 ng·h/mL | clearance [6]: 20.2 mL/min/kg | IC50 [7]: > 50 µM | remaining at 1 h, 2 µM [8]: 92.5% | Tmax [9]: 360 min | remaining at 1 h, 2 µM [10]: 100% | half-life [11]: 325 min | half-life [12]: 21.2 min | fAUC [13]: 10844 ng·h/mL | Activity [14]: 80.4% | F [15]: 74.5% | half-life [16]: 137 min | Vd [17]: 1.93 L/kg | half-life [18]: 34.8 min | remaining at 1 h, 2 µM [19]: 35.4% | fCmax [20]: 11167 ng/mL | fAUC [21]: 32932 ng·h/mL | clearance [22]: 18.8 mL/min/kg | F [23]: 53.2% | fCmax [24]: 814 ng/mL | half-life [25]: 40.7 min
